Screening data deposited in PubChem BioAssay by Sanford-Burnham Center for Chemical Genomics.
MT1-MMP act inh = MT1-MMP (human) activation inhibition; P50281; HT1080 RFP-PRO-GFP cells, GFP/RFP ratio fluorescence, overnight; percent of plate control window, DMSO zero; GFP/RFP ratio change, % at 20 µM; hit rate 0.061% among 360,000; AID 651647;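 active = GFP/RFP ratio change of at least 30% with cell ATP level not reduced by more than half and red fluorescence within 50% of control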
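Material – HT1080 RFP-PRO-GFP cells · Control set – DMSO wells and RFP-L50D-GFP cells · Incubation – overnight cell settling, then overnight compound exposure, 37 °C, 5% CO2 · Compound dosing – single-point 20 µM compound, 1% DMSO · Read-out – GFP/RFP fluorescence ratio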
Rpn11 block = blocks the human proteasome subunit Rpn11. AID 588493. O00487. human 26S proteasome, Ub4-pepOG fluorescence polarization; 20S core pre-blocked with epoxomicin. inhibition, % at 20 µM. hit rate 0.59% among 360,000;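 active = inhibition at 20 µM, scaled to each plate's controls, above about 33%, limit read from the data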
Target sequence (O00487 whole entry, looked up): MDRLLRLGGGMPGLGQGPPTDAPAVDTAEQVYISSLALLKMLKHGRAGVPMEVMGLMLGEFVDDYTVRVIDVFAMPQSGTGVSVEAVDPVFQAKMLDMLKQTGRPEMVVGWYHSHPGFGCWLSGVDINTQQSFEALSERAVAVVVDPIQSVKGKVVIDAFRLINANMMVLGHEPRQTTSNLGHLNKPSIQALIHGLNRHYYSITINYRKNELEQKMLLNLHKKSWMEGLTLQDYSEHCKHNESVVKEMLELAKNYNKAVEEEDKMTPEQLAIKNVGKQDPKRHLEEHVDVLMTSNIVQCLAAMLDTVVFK
DNMT1 block = DNMT1 (human) enzyme inhibition; P26358; DNMT1 molecular beacon, Hinp1I cleavage, fluorescence; inhibition (reported as % activation of signal), % at 10 µM; hit rate 0.83% among 360,000; in the data active = inhibition above about 50%
CSN deneddyl inh = CSN deneddylation inhibition | Purified CSN, SCF-Nedd8-OG deneddylation, fluorescence polarization | inhibition, % at 12.5 µM | hit rate 0.38% among 360,000;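 active = pattern-corrected inhibition above about 35%, with an unprinted fluorescence ratio check between 0.5 and 1.5, limit read from the data, passing the limit was not always enough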;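 also: 0% = enzyme with substrate and 100% = substrate without enzyme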
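Detection – fluorescence polarization · System – HEK293T-derived human Csn5 enzyme · Controls – substrate-only high control, full reaction low control · Timing – 90 min, room temperature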
SUMO1 PPI mod = alters human SUMO1 binding to SIM partners; SUMO1 binding to a labelled peptide, TR-FRET, 1 h; inhibition, % at 20 µM; hit rate 0.33% among 360,000; in the data active = inhibition above about 37%
Target sequence (P63165 whole entry, looked up): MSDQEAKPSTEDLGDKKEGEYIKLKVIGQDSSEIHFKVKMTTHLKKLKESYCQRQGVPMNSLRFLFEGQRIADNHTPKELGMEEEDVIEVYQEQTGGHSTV
SKN-1 inh = blocks SKN-1 activity in C. elegans. C. elegans VP596 Pgst-4::GFP/RFP ratio, acrylamide-induced, 24 h. inhibition, % at 21.8 µM. hit rate 0.49% among 360,000. AID 624304;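 active = interference check ratio from 0.5 to 1.5 plus GFP to RFP signal ratio inhibition reaching or exceeding a fixed threshold, cut at about 30% in these data, passing the limit was not always enough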
An asterisk follows results filed as active; x = not tested or not shown; ! = a repeat was not active. Shown are actives, neighbours in structure and some others; about 2.3% of the full set was active somewhere.

SMILES	MT1-MMP act inh	Rpn11 block	DNMT1 block	CSN deneddyl inh	SUMO1 PPI mod	SKN-1 inh
COc1ccc(C(=O)CN2CCN(CCN3C(=O)c4cccc5cccc(c45)C3=O)CC2)cc1	-3	-2	10	0	-17	-2
C=CCn1cnc2c(c1=O)c1nc3ccccc3nc1n2/N=C/c1cc(OC)c(OC)c(OC)c1	2	1	-12	-1	-15	-21
Cc1cc(C)c2c(CN3CCN(c4ccccc4F)CC3)cc(=O)oc2c1	1	1	4	-3	4	-4
Clc1ccc(-c2cnc3n2CCCCC3)cc1	-4	1	1	0	43*	1
Cn1nnnc1SCC1=C(C(=O)O)N2C(=O)C(NC(=O)C3CC3c3ccccc3)C2SC1 (stereo unspecified)	-4	6	27	-2	1	12
Cc1ccc(C(=O)NC(=S)Nc2ccccc2C(F)(F)F)c(C)c1	0	1	-2	-1	3	32*
CC1=NN(Cc2ccccc2)C(=O)/C1=C\c1ccc(N(C)C)cc1	6	15	-7	7	-56	34*
COc1ccccc1NC(=O)CSc1nnc(-c2ccncc2)o1	-2	-1	0	6	-4	40*
CCCCCOc1ccccc1C(=O)NCCC(=O)O	0	-2	1	-3	2	38*
CCCCCCCCCCCCCCCC[n+]1cccc(C(=O)N(CC)CC)c1	-9	66*!	-16	4	38*!	3
O=C1NC(=S)N(C(=O)c2ccc(F)cc2)/C1=C/c1ccccc1	-295	x	3	55*	-15	18
CC(C)c1ccc(CN2CCC2(C)C(=O)Nc2cccc(Oc3ccccc3)c2)cc1 (stereo unspecified)	-1	-6	7	-1	8	13
CC(=O)c1sc2nc(CSc3nnnn3-c3ccccc3)[nH]c(=O)c2c1C	-90	x	25	46*	3	-4
COc1ccc(/C=N\NC(=O)c2ccccc2F)cc1COc1ccc(F)cc1F	9	6	-5	5	0	28
CC(=O)c1c(C)[nH]c(C(=O)CSc2nc3ccccc3c(=O)n2CCCN2CCOCC2)c1C	-2	-1	-3	1	2	-3
Clc1ccccc1CN1CCN(/N=C/C=C\c2ccco2)CC1	2	-5	4	-3	-8	-5
O/N=C/c1cccc[n+]1CCCCCC[n+]1ccccc1/C=N/O	-1	-2	0	-3	-18	-1
CN1CCN(C(=O)c2ccc(Cc3cn(C)c4ccccc34)nc2)CC1	0	6	-1	0	-5	9
O=C(N=C1N=C2C=CC(Br)=CN2Cc2ccccc21)c1ccc([N+](=O)[O-])cc1[N+](=O)[O-]	-4	6	1	5	-34	60*
COc1cc(NC(=O)c2sc3ncn(CC(=O)N4CCCCC4C)c(=O)c3c2C)cc(OC)c1OC (stereo unspecified)	4	0	2	0	-3	4
CSc1nc(-c2ccco2)nn1C(=O)c1ccccc1	0	-2	-1	-7	10	21
Oc1ccc(NCc2ccccc2OCc2ccccc2F)cc1	23	5	-42	32	59*	17
Cn1ccc2c(-c3ccc4c(c3)OCCO4)cc3c(c21)C1CCC3O1 (stereo unspecified)	5	-2	0	-2	2	8
CC(C)(C)NC(=O)CN(C(=O)CCN1CCCc2ccccc21)C(C)(C)C	-24	-27	-1	-6	-10	40*
Cc1ccc(/C=C/C(=O)OCC(=O)c2ccc3c(c2)NC(=O)CO3)o1	1	-4	-4	2	-11	2
SMILES	MT1-MMP act inh	Rpn11 block	DNMT1 block	CSN deneddyl inh	SUMO1 PPI mod	SKN-1 inh
Cc1ccc(S(=O)(=O)N2C(c3ccccc3)CC(=O)C3CN(S(=O)(=O)c4ccc(Cl)cc4)C(c4ccccc4)CC32)cc1 (stereo unspecified)	-5	x	x	0	-2	-11
Cc1ccc(OCCCCn2cnc3ccccc32)c(C)c1	7	6	1	1	4	44*
CC(=O)Nc1cc(-c2cccc(C(=O)N(C)C)c2)cn2c(-c3ccc(C(C)=O)cc3)cnc12	1	1	1	5	-21	-4
C#CCn1c2ccccc2c(=O)n1CCOc1ccccc1OC	2	x	x	-4	5	-5
O=C(NCC(F)(F)F)c1ccc(S(=O)(=O)Nc2ccccc2N2CCCC2)cc1	-10	91*	34	73*	-68	28
CC1(C(=O)NCCC#N)CCN1C(=O)C1(c2ccccc2)CCCC1 (stereo unspecified)	2	1	1	-3	4	25
NC(=O)c1c(NC(=O)c2ccccc2)sc2c1CCN(Cc1ccccc1)C2	-40	x	6	46*	-3	-16
COc1ccc2c(c1)C(=O)O[C@@H](c1ccccc1)C[C@@H](O)C(=O)CC2	2	x	x	87*	0	-8
CC1C(=O)N(Cc2cn(Cc3ccco3)nn2)CCS(=O)(=O)N1Cc1ccc(-c2cccc(N(C)C)c2)cc1 (stereo unspecified)	-1	2	-3	8	3	-3
O=C1/C(=C\c2ccco2)SC(=S)N1c1ccc(O)cc1	4	2	-9	7	-11	-5
COCCNC(=O)C[C@@H]1C[C@H]2c3cc(NC(=O)Nc4ccc(F)cc4)ccc3O[C@H]2[C@H](CO)O1	1	-4	5	-4	1	-6
CC(C)[C@@H]1Cc2[nH]n(C)c(=O)c2[C@H](c2ccc(Cl)cc2)O1	11	x	x	-4	5	12
CCCn1c(N)c(C(c2ccc(OC)cc2)N2CCN(c3ccccc3)CC2)c(=O)[nH]c1=O (stereo unspecified)	-1	0	-5	-2	3	38*
Cc1ccc(CS(=O)(=O)Cc2ccc(C(=O)NCc3cccs3)o2)cc1	-2	0	2	2	0	-6
C(=C\c1ccccc1)/CN1CCN(C(c2cccs2)c2nnnn2-c2ccc3c(c2)OCCO3)CC1 (stereo unspecified)	-1	8	-12	-1	3	24
CS(=O)(=O)c1ccc(C(=O)OC2CCOC2=O)cc1[N+](=O)[O-] (stereo unspecified)	-1	0	68*	-1	-25	2
Cc1ccc(S(=O)(=O)N(C)C[C@@H]2OCc3cn(nn3)CCCC(=O)N([C@H](C)CO)C[C@H]2C)cc1	2	-10	14	-5	3	9
CCOC(=O)/C(=C/c1ccc(OC(=O)c2ccncc2)cc1)C(C)=O	1	-1	-2	36*	4	-11
